From ChEMBL document CHEMBL3585334, “α- and β-Santalols Directly Interact with Tubulin and Cause Mitotic Arrest and Cytotoxicity in Oral Cancer Cells” (2015)
Activity calls are given as the source filed them. No cut-off for these calls is given here.

Experiments:
SCC-4 [1] = test: Induction of mitotic arrest in human SCC4 cells assessed as large multipolar spindles at 61.2 uM after 18 hrs by immunofluorescence microscopy; type: functional, cell-based
[2] = Growth inhibition of human SCC9 cells after 48 hrs by sulforhodamine B assay; type: functional; settings: SCC-9, 48 h; for CC50: read-out: LC50 (the source's name)
Method in brief: (§1)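 Cells grown in DMEM with 10% FBS and 50 μg/mL gentamicin. They were exposed for 48 h to at least six concentrations, and the SRB assay was the read-out. GI50 was taken from log concentration–response curves of 3–9 independent experiments, each run in triplicate. Values are ± SEM.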

Tubulin (Sus scrofa) [3] = biological target: T1, Tubulin (Sus scrofa) (UniProt P02554+P02550); test: Inhibition of porcine brain tubulin polymerization at 50 uM
[4] = Growth inhibition of human HSC3 cells after 48 hrs by sulforhodamine B assay; type: functional; settings: HSC-3, 48 h; for CC50: read-out: LC50 (the source's name); method in brief: as §1
[5] = Growth inhibition of human SCC4 cells after 48 hrs by sulforhodamine B assay; type: functional; settings: SCC-4, 48 h; for CC50: read-out: LC50 (the source's name); method in brief: as §1
SCC-4 [6] = test: Induction of cell cycle arrest in human SCC4 cells assessed as cells accumulation at G2/M phase at 4 times of LC50 concentration after 18 hrs by propidium iodide-staining based flow cytometry; type: functional
Method in brief: (§2)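 SCC-4 cells treated for 18 h with DMSO vehicle, 15 nM paclitaxel, or 1×, 2×, 3× or 4× LC50. Cells were stained with propidium iodide and cell-cycle distribution was read by flow cytometry. Three independent experiments.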

[7] = Growth inhibition of human SCC25 cells after 48 hrs by sulforhodamine B assay; type: functional; settings: SCC-25, 48 h; for CC50: read-out: LC50 (the source's name); method in brief: as §1
HN5 = test: Growth inhibition of human HN5 cells after 48 hrs by sulforhodamine B assay; type: functional; settings: HN5, 48 h; method in brief: as §1
SCC-4 [8] = test: Induction of mitotic arrest in human SCC4 cells assessed as increase number of cells with a rounded morphology at 61.2 uM after 18 hrs by immunofluorescence microscopy; type: functional, cell-based
[9] = Growth inhibition of human CAL27 cells after 48 hrs by sulforhodamine B assay; type: functional; settings: CAL-27, 48 h; method in brief: as §1
Tubulin (Sus scrofa) [10] = biological target: T1, Tubulin (Sus scrofa); test: Binding affinity to porcine brain tubulin relative to colchicine
Method in brief: (§3)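 Displacement of colchicine or vinblastine from purified tubulin, with the santalol at up to 7000-fold excess over the reference drug.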

Tubulin (Sus scrofa) [11] = biological target: T1, Tubulin (Sus scrofa); test: Binding affinity to porcine brain tubulin relative to vinblastine; method in brief: as §3
SCC-4 [12] = test: Induction of cell cycle arrest in human SCC4 cells assessed as cells accumulation at G2/M phase after 18 hrs by propidium iodide-staining based flow cytometry; type: functional; method in brief: as §2
[13] = Growth inhibition of human HSC2 cells after 48 hrs by sulforhodamine B assay; type: functional; settings: HSC-2, 48 h; for CC50: read-out: LC50 (the source's name); method in brief: as §1
SCC-4 [14] = test: Induction of cell cycle arrest in human SCC4 cells assessed as cells accumulation at G2/M phase at 3 times of LC50 concentration after 18 hrs by propidium iodide-staining based flow cytometry; type: functional; method in brief: as §2
SCC-4 [15] = test: Induction of mitotic arrest in human SCC4 cells assessed as punctuate and numerous spindles at 55.6 uM after 18 hrs by immunofluorescence microscopy; type: functional, cell-based
SCC-4 [16] = test: Induction of mitotic arrest in human SCC4 cells assessed as increase number of cells with a rounded morphology at 55.6 uM after 18 hrs by immunofluorescence microscopy; type: functional, cell-based
Tubulin (Sus scrofa) [17] = biological target: T1, Tubulin (Sus scrofa); test: Inhibition of porcine brain tubulin polymerization

T1 sequence (P02550 whole entry, looked up): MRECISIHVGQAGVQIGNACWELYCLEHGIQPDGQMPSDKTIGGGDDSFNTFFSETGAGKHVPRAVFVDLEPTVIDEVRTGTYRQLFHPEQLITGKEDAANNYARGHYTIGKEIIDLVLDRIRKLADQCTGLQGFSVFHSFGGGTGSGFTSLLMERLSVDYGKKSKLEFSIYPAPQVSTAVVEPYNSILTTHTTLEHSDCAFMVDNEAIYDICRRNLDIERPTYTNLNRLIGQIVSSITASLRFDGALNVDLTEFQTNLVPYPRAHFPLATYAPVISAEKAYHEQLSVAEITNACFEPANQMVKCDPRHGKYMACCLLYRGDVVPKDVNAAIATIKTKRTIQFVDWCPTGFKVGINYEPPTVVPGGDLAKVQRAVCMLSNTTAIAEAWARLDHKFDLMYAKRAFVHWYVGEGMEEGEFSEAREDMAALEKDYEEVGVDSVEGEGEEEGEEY
T1 sequence (P02554 whole entry, looked up): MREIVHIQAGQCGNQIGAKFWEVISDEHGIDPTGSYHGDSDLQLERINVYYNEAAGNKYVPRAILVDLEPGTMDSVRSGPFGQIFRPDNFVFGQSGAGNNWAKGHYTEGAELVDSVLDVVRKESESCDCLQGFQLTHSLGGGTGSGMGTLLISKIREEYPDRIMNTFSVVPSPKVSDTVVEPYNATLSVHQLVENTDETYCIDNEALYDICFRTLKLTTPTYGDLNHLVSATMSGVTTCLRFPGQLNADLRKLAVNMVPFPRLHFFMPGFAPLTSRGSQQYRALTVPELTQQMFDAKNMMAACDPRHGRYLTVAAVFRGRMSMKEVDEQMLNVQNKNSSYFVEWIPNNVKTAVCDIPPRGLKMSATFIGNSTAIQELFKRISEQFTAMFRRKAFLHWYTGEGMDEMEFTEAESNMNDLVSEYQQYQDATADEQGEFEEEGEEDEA

Compound | GI50 [2] [µM] | TGI [2] [µM] | CC50 [2] [µM] | inhibition (Tubulin (Sus scrofa) [3]) | GI50 [4] [µM] | TGI [4] [µM] | CC50 [4] [µM] | GI50 [5] [µM] | TGI [5] [µM] | CC50 [5] [µM] | Activity (SCC-4 [6]) | GI50 [7] [µM] | TGI [7] [µM] | CC50 [7] [µM] | GI50 (HN5) [µM] | TGI (HN5) [µM] | GI50 [9] [µM] | TGI [9] [µM] | fold change (FC) (Tubulin (Sus scrofa) [10]) | fold change (FC) (Tubulin (Sus scrofa) [11]) | also measured
C=C1[C@@H]2CC[C@@H](C2)[C@@]1(C)CC/C=C(/C)CO | 4.2 | 6.8 | 14.5 | Active | 4.4 | 6.1 | 9.1 | 5.8 | 10 | 14.3 | Active | 4.2 | 6.3 | 11.1 | 6.3 | 9.6 | 5.7 | 8.4 | > 7000 | > 7000 | Activity (SCC-4 [1]): Active; Activity (SCC-4 [8]): Active; Activity (SCC-4 [12]): Dose-dependent effect; GI50 [13]: 7.3 µM; TGI [13]: 9.4 µM; CC50 [13]: 11.9 µM; Activity (SCC-4 [14]): Active
C/C(=C/CC[C@]1(C)C2C[C@@H]3[C@H](C2)C31C)CO | 3.4 | 5.3 | 9 | Active | 3.9 | 5.4 | 7.7 | 4.5 | 7.7 | 14 | Active | 3.5 | 6 | 11.6 | 5.3 | 8.2 | 5.5 | 7.6 | > 7000 | > 7000 | Activity (SCC-4 [15]): Active; LC50 (HN5): 12.2 µM; LC50 [9]: 11 µM; Activity (SCC-4 [16]): Active; Activity (SCC-4 [12]): Dose-dependent effect; GI50 [13]: 4.6 µM; TGI [13]: 9.2 µM; CC50 [13]: 10.8 µM; inhibition (Tubulin (Sus scrofa) [17]): Dose-dependent effect
